The source of these data is ChEMBL document CHEMBL4196054, “Facile synthesis of 1,2-dione-containing abietane analogues for the generation of human carboxylesterase inhibitors” (Eur J Med Chem, 2018).

The target of data set [1] is Acetylcholinesterase (Homo sapiens) (UniProt P22303). As to the kind of experiment: Inhibition of human AChE using acetylthiocholine as substrate at 5 uM by spectrophotometric analysis. In short, it runs like this: (§1)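 Run like the carboxylesterase assay in 50mM Hepes pH7.4 with DMSO-dissolved inhibitor, reaction started by enzyme addition. Substrate is acetylthiocholine (AChE) or butyrylthiocholine (BChE). Inhibitor tested at a single 5µM concentration.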

The nature of data set [2]: Inhibition of human intestinal carboxylesterase using o-nitrophenyl acetate as substrate. In short, it runs like this:
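Purified human intestinal CE (hiCE), chromatographically pure. Read in 96-well format with 3mM o-nitrophenyl acetate in 50mM Hepes, pH7.4. Inhibitors were added in DMSO and the reaction was started by adding enzyme. At least 8 inhibitor concentrations were run in triplicate against DMSO-only controls. Data were fitted to a multifactorial equation, the best model was chosen by Akaike's information criteria, and Ki was taken from the curve fits.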

In data set [3] the target is Cholinesterase (Homo sapiens) (UniProt P06276). As to the kind of experiment: Inhibition of human BChE using butyrylthiocholine as substrate at 5 uM by spectrophotometric analysis. In short, it runs like this: as §1
The species entered for data set [4] is Homo sapiens. In words: Selectivity index, ratio of Ki for human liver carboxylesterase 1 to Ki for human intestinal carboxylesterase.
In data set [5] the target is T1, Liver carboxylesterase 1 (Homo sapiens, UniProt P23141).
T1 sequence (P23141 whole entry): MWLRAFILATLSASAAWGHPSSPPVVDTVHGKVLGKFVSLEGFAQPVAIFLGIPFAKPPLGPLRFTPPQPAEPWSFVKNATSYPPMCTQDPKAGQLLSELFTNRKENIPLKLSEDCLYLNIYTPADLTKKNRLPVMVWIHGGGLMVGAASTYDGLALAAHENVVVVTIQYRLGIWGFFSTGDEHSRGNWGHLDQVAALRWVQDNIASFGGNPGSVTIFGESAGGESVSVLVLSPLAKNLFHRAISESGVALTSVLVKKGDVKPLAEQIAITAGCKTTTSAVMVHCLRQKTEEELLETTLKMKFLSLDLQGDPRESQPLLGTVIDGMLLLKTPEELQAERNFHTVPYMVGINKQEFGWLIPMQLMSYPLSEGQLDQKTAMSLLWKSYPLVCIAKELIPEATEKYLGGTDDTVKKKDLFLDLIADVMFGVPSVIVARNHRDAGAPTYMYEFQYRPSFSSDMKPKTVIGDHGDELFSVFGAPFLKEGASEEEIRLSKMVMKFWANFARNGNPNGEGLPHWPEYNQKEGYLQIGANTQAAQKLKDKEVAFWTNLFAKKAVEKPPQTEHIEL
As to the kind of experiment: Inhibition of human liver carboxylesterase 1 using o-nitrophenyl acetate as substrate. In short, it runs like this:
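Chromatographically pure human hCE1 in 50mM Hepes pH7.4 with 3mM o-nitrophenyl acetate. Inhibitor in DMSO, at least 8 concentrations, triplicates, compared against DMSO-only controls. Reaction started by enzyme addition. Data fitted to a multifactorial equation, the best inhibition model chosen by Akaike's information criterion, and Ki taken from the curve fits.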

Data set [6] is filed under the species Homo sapiens. In words: Potency index, ratio of miltirone Ki to compound Ki for inhibition of human intestinal carboxylesterase.
Data set [7] concerns the target T2, liver carboxylesterase 1 (CES1) (Homo sapiens, UniProt P23141).
T2 sequence (P23141 whole entry): T1 sequence (P23141 whole entry)
In words: Potency index, ratio of miltirone Ki to compound Ki for inhibition of human liver carboxylesterase 1. The following applies: read-out: Ratio Ki.

As a reminder, the inhibition is the share of the control response that was lost under treatment. In general, Ki refers to the equilibrium dissociation constant of an inhibitor or competing ligand from its target. A low value points to a stronger hold on the target.

Acetylcholinesterase (Homo sapiens), sequence (P22303 whole entry): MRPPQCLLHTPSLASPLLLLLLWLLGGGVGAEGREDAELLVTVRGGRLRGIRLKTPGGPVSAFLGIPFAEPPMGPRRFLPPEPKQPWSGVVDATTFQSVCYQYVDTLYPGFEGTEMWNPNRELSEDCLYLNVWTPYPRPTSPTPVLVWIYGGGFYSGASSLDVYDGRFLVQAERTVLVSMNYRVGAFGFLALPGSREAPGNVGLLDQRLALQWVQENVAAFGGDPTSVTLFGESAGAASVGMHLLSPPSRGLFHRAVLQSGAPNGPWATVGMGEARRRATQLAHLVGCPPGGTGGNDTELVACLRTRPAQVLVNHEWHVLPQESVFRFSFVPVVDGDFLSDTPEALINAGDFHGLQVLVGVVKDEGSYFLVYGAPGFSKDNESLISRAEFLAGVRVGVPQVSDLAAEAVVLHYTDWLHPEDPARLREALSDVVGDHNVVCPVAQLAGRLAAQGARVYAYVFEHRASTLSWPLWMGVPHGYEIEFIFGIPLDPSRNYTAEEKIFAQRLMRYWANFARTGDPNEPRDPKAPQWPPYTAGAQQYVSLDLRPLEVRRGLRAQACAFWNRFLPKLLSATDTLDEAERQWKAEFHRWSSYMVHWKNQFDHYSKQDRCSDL
Cholinesterase (Homo sapiens), sequence (P06276 whole entry): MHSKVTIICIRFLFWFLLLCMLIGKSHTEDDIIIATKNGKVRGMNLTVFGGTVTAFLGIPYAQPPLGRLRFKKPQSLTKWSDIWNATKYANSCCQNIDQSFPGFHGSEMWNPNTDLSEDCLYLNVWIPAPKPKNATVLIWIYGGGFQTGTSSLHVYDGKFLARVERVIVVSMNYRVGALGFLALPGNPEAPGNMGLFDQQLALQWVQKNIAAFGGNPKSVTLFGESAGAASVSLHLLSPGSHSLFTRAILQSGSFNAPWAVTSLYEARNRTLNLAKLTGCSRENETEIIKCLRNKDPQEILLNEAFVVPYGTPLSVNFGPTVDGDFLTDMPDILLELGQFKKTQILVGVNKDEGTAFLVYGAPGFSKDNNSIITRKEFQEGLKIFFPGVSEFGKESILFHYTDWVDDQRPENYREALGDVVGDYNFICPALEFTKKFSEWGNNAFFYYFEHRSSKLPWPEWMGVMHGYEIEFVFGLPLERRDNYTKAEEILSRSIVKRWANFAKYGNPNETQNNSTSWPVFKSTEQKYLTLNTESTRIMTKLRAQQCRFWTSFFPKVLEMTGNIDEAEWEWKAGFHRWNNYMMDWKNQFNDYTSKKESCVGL

Turning to `CC(C)C1=Cc2ccc3c(c2C(=O)C1=O)CCC(C)(C)C3`, the inhibition in data set [1] came to 30%; in data set [3] it was 3%. The inhibition constant Ki in data set [2] worked out at 70.7 nM; in data set [5], 4200 nM. For the same compound, the Ratio Ki in data set [4] was determined as 59.5.
`CC1=Cc2ccc3c(c2C(=O)C1=O)CCOC3`: the inhibition was 27% in data set [1] and 0% in data set [3]. For the same compound, the Ki in data set [2] and in data set [5] was not below 10000 nM in each case.
Regarding `CC(C)C1=Cc2ccc3c(c2C(=O)C1=O)CCCC3`, the inhibition was found to be 16% in data set [1] and 1% in data set [3]. Further, the values for the inhibitory constant (Ki) in data set [2] and in data set [5] were 111 nM and 1050 nM, respectively.
Turning to `CC1(C)CCc2ccc3c(c2C1)C(=O)C(=O)C(F)=C3`, the values for the inhibition in data set [1] and in data set [3] were 3% and 23%, respectively. Moreover, the Ki in data set [2] came to 14.6 nM; in data set [5], 42 nM. For the same compound, the figures for the Ratio Ki in data set [6] and in data set [4] were 3 and 2.9, respectively.
As to `CC1=Cc2ccc3c(c2C(=O)C1=O)CCC(C)(C)C3`, the inhibition was determined as 1% in data set [1] and 2% in data set [3]. In addition, the figures for the inhibition constant (Ki) in data set [2] and in data set [5] were 182 nM and 495 nM, respectively. Further, the Ratio Ki in data set [4] came to 2.7.
Taken in the same sequence, the figures for `CC1=Cc2ccc3c(c2C(=O)C1=O)CC(C)(C)CC3` were 0%, 1%, 87.9 nM, 2420 nM and 27.6.
On to `CC1(C)CCc2ccc3c(c2C1)C(=O)C(=O)C(F)=C3F`, for which the inhibition in data set [1] stood at 4%; in data set [3], 1%. In addition, the Ki in data set [2] was 43.3 nM; in data set [5], 102 nM. The Ratio Ki in data set [4] stood at 2.3.
With `O=C1C(=O)c2c(ccc3c2CCCC3)C=C1F`, the results for the inhibition in data set [1] and in data set [3] were 16% and 62%, respectively. The Ki came to 112 nM in data set [2] and 12.2 nM in data set [5]. In addition, in data set [7], the selectivity ratio came to 210. Further, in data set [4], the Ratio Ki stood at 0.11.
As for `O=C1C=Cc2ccc3c(c2C1=O)CCCC3`, the inhibition in data set [1] came out at 0%; in data set [3], 54%. The values for the Ki in data set [2] and in data set [5] were 2180 nM and 131 nM, respectively. Also, the Ratio Ki in data set [4] was determined as 0.06.
The corresponding values for `COC1=Cc2ccc3c(c2C(=O)C1=O)CC(C)(C)CC3` are 2%, 1%, 159 nM, 42.5 nM and 0.3.
Take `O=C1C(=O)c2c(ccc3ccccc23)C=C1F`: the results for the inhibition in data set [1] and in data set [3] were 8% and 3%, respectively. Moreover, the Ki was 51.3 nM in data set [2] and 48.7 nM in data set [5]. Moreover, the Ratio Ki in data set [4] worked out at 0.48.
Consider `O=C1C=Cc2ccc3ccccc3c2C1=O`, for which the inhibition in data set [1] turned out to be 16%; in data set [3], 13%. The inhibition constant Ki in data set [2] was not below 10000 nM; in data set [5], 942 nM. Besides, in data set [4], the Ratio Ki was less than 0.06.
Taken in the same sequence, the figures for `CC1(C)CCc2ccc3c(c2C1)C(=O)C(=O)C=C3` were 2%, 13%, 341 nM, 31.9 nM and 0.09.
As to `CC1=Cc2ccc3c(c2C(=O)C1=O)CCCC3`, the figures for the inhibition in data set [1] and in data set [3] were 5% and 4%, respectively. Also, the Ki in data set [2] is 423 nM; in data set [5] it was 1220 nM. The Ratio Ki in data set [4] came to 2.9.
Consider `CC1(C)CCc2ccc3c(c2C1)C(=O)C(=O)C=C3F`, for which the figures for the inhibition in data set [1] and in data set [3] were 10% and 15%, respectively. Further, the values for the Ki in data set [2] and in data set [5] were 386 nM and 14.4 nM, respectively. Besides, in data set [7], the selectivity ratio was determined as 175. In addition, the Ratio Ki in data set [4] amounted to 0.04.
For the compound `CC(C)C1=Cc2ccc3c(c2C(=O)C1=O)CCCC3(C)C` [MILTIRONE], the inhibition in data set [1] is 22%; in data set [3], 6%.
As for `O=C1C=C(F)c2ccc3c(c2C1=O)CCCC3`, the inhibition in data set [1] came to 4%; in data set [3], 33%. The Ki stood at 171 nM in data set [2] and 25.9 nM in data set [5]. Moreover, in data set [4], the Ratio Ki is 0.15.
On to `CC(C)C1=Cc2ccc3c(c2C(=O)C1=O)CC(C)(C)CC3`, for which the inhibition in data set [1] came out at 20%; in data set [3], 4%. In addition, the values for the Ki in data set [2] and in data set [5] were 31.2 nM and 1870 nM, respectively. The Ratio Ki in data set [4] stood at 60.
On to `CC1=CC(=O)C(=O)c2c1ccc1c2CCCC1`, for which the results for the inhibition in data set [1] and in data set [3] were 13% and 30%, respectively. Besides, the figures for the Ki in data set [2] and in data set [5] were not below 10000 nM and 25.1 nM, respectively.
